The source of these data is ChEMBL document CHEMBL1153507, “Synthesis, DNA intercalation and 3D QSAR analysis of cis-2,4,5-trisubstituted-1,3-dithiolanes as a novel class of antitumor agents” (2009).

The test system of assay [1] is Calf thymus DNA. Nature of the assay: Binding affinity to calf thymus DNA by spectroscopy. The settings on record: Bos taurus. It counts as nucleic-acid assay. In a few lines: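 UV-vis titration of calf thymus DNA (10 µM final) in PBS, pH 7.4. Compound from a 10 mM PBS stock was added in sequential aliquots to final 4–40 µM, and spectra were recorded after each addition. Compounds were transparent at 200–360 nm.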

The test system of assay [2] is Calf thymus DNA. Description: Binding affinity to calf thymus DNA by circular diachromic assay. It counts as nucleic-acid assay. The settings on record: Bos taurus.
Assay [3] concerns Calf thymus DNA. Description: Binding affinity to calf thymus DNA assessed as hyperchromic effect by UV-vis spectrophotometry. To be noted: Bos taurus.
Assay [4] relates to CCRF S-180. Nature of the assay: Antitumor activity against mouse S180 cells implanted in ICR mouse assessed as tumor weight at 44.64 umol/kg/day, ip administered for 7 consecutive days after 24 hrs of tumor implantation measured after 24 hrs post dose. It counts as functional. In a few lines: (§1)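 Male ICR mice aged 10–12 weeks, housed at 21 °C on a natural light cycle, carried S180 tumors. 24 h after implantation they were randomized into groups of 10. Daily ip dosing in 0.2 ml normal saline for 7 days: test agents 44.64 µmol/kg/day, cytarabine 89.28 µmol/kg/day, saline as negative control. Mice were killed 24 h after the last dose and tumors weighed. Inhibition = (control − treated)/control tumor weight. Mean ± SD.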

Assay [5] has as its system CCRF S-180. Nature of the assay: Antitumor activity against mouse S180 cells xenografted in ip dosed ICR mouse assessed as inhibition of tumor weight administered for 7 consecutive days after 24 of hrs tumor implantation measured after 24 hrs post dose. It counts as functional, organism-based. In a few lines:
as §1

Assay [6] relates to CCRF S-180. Nature of the assay: Antitumor activity against mouse S180 cells implanted in ICR mouse assessed as tumor weight at 89.28 umol/kg/day, ip administered for 7 consecutive days after 24 hrs of tumor implantation measured after 24 hrs post dose. It counts as functional. In short, it runs like this:
as §1

Each structure is given as a SMILES string. Activity calls are given as the source filed them. The rule behind the calls is not given here.

For `N[C@@H](Cc1c[nH]c2ccccc12)C(=O)OC[C@@H]1S[C@H](CC=O)S[C@@H]1COC(=O)[C@@H](N)Cc1c[nH]c2ccccc12`, the result in the assay with Calf thymus DNA [1], with Calf thymus DNA [2] and with Calf thymus DNA [3] was Active. The Activity with CCRF S-180 [4] is reported as 0.954 g.
As for `N[C@@H](Cc1ccccc1)C(=O)OC[C@@H]1S[C@H](CC=O)S[C@@H]1COC(=O)[C@@H](N)Cc1ccccc1`, in the assay on CCRF S-180 [5], the inhibition entry was “Dose-dependent effect”. Besides, the outcome with Calf thymus DNA [1], in the assay on Calf thymus DNA [2] and with Calf thymus DNA [3] was Active. Besides, the Activity with CCRF S-180 [4] turned out to be 0.693 g.
`Nc1ccn([C@@H]2O[C@H](CO)[C@@H](O)[C@@H]2O)c(=O)n1` [CYTARABINE]: the Activity in the assay on CCRF S-180 [6] is 0.582 g.
As to `N[C@@H](CO)C(=O)OC[C@@H]1S[C@H](CC=O)S[C@@H]1COC(=O)[C@@H](N)CO`, the result with Calf thymus DNA [1], in the assay on Calf thymus DNA [2] and in the assay with Calf thymus DNA [3] was Active. For the same compound, the Activity with CCRF S-180 [4] is listed as 1.493 g.
As for `N=C(N)NCCC[C@H](N)C(=O)OC[C@@H]1S[C@H](CC=O)S[C@@H]1COC(=O)[C@@H](N)CCCNC(=N)N`, the result in the assay with Calf thymus DNA [1], with Calf thymus DNA [2] and in the assay with Calf thymus DNA [3] was Active. Also, the Activity in the assay on CCRF S-180 [4] is 0.778 g.
As to `C[C@@H](O)[C@H](N)C(=O)OC[C@@H]1S[C@H](CC=O)S[C@@H]1COC(=O)[C@@H](N)[C@@H](C)O`, the result in the assay on Calf thymus DNA [1], in the assay with Calf thymus DNA [2] and with Calf thymus DNA [3] was Active. Moreover, the Activity with CCRF S-180 [4] amounted to 1.087 g.
As to `N[C@@H](Cc1ccc(O)cc1)C(=O)OC[C@@H]1S[C@H](CC=O)S[C@@H]1COC(=O)[C@@H](N)Cc1ccc(O)cc1`, in the assay on CCRF S-180 [5], the inhibition result is “Dose-dependent effect”. In addition, the outcome with Calf thymus DNA [1], in the assay with Calf thymus DNA [2] and with Calf thymus DNA [3] was Active. Also, the Activity in the assay with CCRF S-180 [4] was determined as 0.529 g.
Regarding `NC(=O)CC[C@H](N)C(=O)OC[C@@H]1S[C@H](CC=O)S[C@@H]1COC(=O)[C@@H](N)CCC(N)=O`, the result in the assay on Calf thymus DNA [1], in the assay on Calf thymus DNA [2] and in the assay with Calf thymus DNA [3] was Active. Also, in the assay on CCRF S-180 [4], the Activity is 1.061 g.
With `NCCCC[C@H](N)C(=O)OC[C@@H]1S[C@H](CC=O)S[C@@H]1COC(=O)[C@@H](N)CCCCN`, the outcome in the assay with Calf thymus DNA [1], with Calf thymus DNA [2] and in the assay with Calf thymus DNA [3] was Active. Further, in the assay on CCRF S-180 [4], the Activity is 0.989 g.
For `CC[C@H](C)[C@H](N)C(=O)OC[C@@H]1S[C@H](CC=O)S[C@@H]1COC(=O)[C@@H](N)[C@@H](C)CC`, the result with Calf thymus DNA [1], with Calf thymus DNA [2] and with Calf thymus DNA [3] was Active. For the same compound, in the assay on CCRF S-180 [4], the Activity amounted to 1.064 g.
With `N[C@@H](CCC(=O)O)C(=O)OC[C@@H]1S[C@H](CC=O)S[C@@H]1COC(=O)[C@@H](N)CCC(=O)O`, the outcome in the assay on Calf thymus DNA [1], with Calf thymus DNA [2] and in the assay with Calf thymus DNA [3] was Active. Further, the Activity in the assay on CCRF S-180 [4] was determined as 1.051 g.
For `O=CC[C@H]1S[C@@H](COC(=O)[C@@H]2CCCN2)[C@@H](COC(=O)[C@@H]2CCCN2)S1`, the outcome in the assay on Calf thymus DNA [1], in the assay on Calf thymus DNA [2] and in the assay on Calf thymus DNA [3] was Active. Besides, in the assay with CCRF S-180 [4], the Activity amounted to 1.446 g.
For the compound `NC(=O)C[C@H](N)C(=O)OC[C@@H]1S[C@H](CC=O)S[C@@H]1COC(=O)[C@@H](N)CC(N)=O`, the outcome in the assay on Calf thymus DNA [1], with Calf thymus DNA [2] and in the assay on Calf thymus DNA [3] was Active. The Activity in the assay on CCRF S-180 [4] was 0.855 g.
With `CC(C)[C@H](N)C(=O)OC[C@@H]1S[C@H](CC=O)S[C@@H]1COC(=O)[C@@H](N)C(C)C` (mixture of isomers), the result in the assay with Calf thymus DNA [1], with Calf thymus DNA [2] and in the assay on Calf thymus DNA [3] was Active. In the assay on CCRF S-180 [4], the Activity is 1.114 g.
Consider `CC(C)C[C@H](N)C(=O)OC[C@@H]1S[C@H](CC=O)S[C@@H]1COC(=O)[C@@H](N)CC(C)C`, for which the outcome in the assay on Calf thymus DNA [1], in the assay on Calf thymus DNA [2] and in the assay with Calf thymus DNA [3] was Active. Also, in the assay on CCRF S-180 [4], the Activity is 1.296 g.
With `C[C@H](N)C(=O)OC[C@@H]1S[C@H](CC=O)S[C@@H]1COC(=O)[C@H](C)N`, the outcome in the assay with Calf thymus DNA [1], with Calf thymus DNA [2] and in the assay on Calf thymus DNA [3] was Active. Also, the Activity in the assay with CCRF S-180 [4] amounted to 1.213 g.
Turning to `N[C@@H](Cc1c[nH]cn1)C(=O)OC[C@@H]1S[C@H](CC=O)S[C@@H]1COC(=O)[C@@H](N)Cc1c[nH]cn1`, the outcome in the assay with Calf thymus DNA [1], with Calf thymus DNA [2] and in the assay with Calf thymus DNA [3] was Active. Moreover, in the assay with CCRF S-180 [4], the Activity turned out to be 1.076 g.
Turning to `CSCC[C@H](N)C(=O)OC[C@@H]1S[C@H](CC=O)S[C@@H]1COC(=O)[C@@H](N)CCSC`, the result in the assay with Calf thymus DNA [1], in the assay on Calf thymus DNA [2] and with Calf thymus DNA [3] was Active. Besides, the Activity in the assay with CCRF S-180 [4] was 1.139 g.
For `NCC(=O)OC[C@@H]1S[C@H](CC=O)S[C@@H]1COC(=O)CN`, in the assay on CCRF S-180 [5], the inhibition result was “Dose-dependent effect”. Moreover, the result in the assay on Calf thymus DNA [1], in the assay on Calf thymus DNA [2] and in the assay on Calf thymus DNA [3] was Active. The Activity with CCRF S-180 [4] is given as 0.723 g.
